The values that follow come from ChEMBL document CHEMBL1127349, “6,7,8,9-Tetrahydro-N,N-di-n-propyl-3H-benzindol-8-amines. Derivatives as potent and orally active serotonin 5-HT1A receptor agonists” (J Med Chem, 1994).

Assay [1] relates to Rattus norvegicus. The experiment in a line: Motor activity was measured by motility testing on injecting the compound subcutaneously into rats at the dose of 12.5 umol/kg. The class given is functional. The method, boiled down:
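Rats given reserpine 5 mg/kg sc 18 h beforehand, then test compound sc in neck (n = 4). Placed singly in photocell motility meters straight after dosing; counts recorded for 30 min, gross behaviour observed throughout. Value as counts/30 min with SEM.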

Assay [2] has as its system Rattus norvegicus. The experiment in a line: Motor activity was measured by motility testing on injecting the compound subcutaneously into rats at the dose of 0.02 umol/kg (1a) and 3.5 umol/kg (1b).
The species named for assay [3] is Rattus norvegicus. The experiment in a line: Log concentration to inhibit DOPA accumulation was determined in rat limbic system. The class given is functional. In a few lines: (§1)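 Reserpine-pretreated (5 mg/kg sc, 18 h) male Sprague-Dawley rats, 200–300 g; compounds in saline given sc. DOPA and 5-HTP in limbic system, striatum and hemispheres measured by HPLC with electrochemical detection. Dose–response curves of 4–6 doses (n = 4) per area, fitted to variable-slope sigmoid on log data to give ED50.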

Assay [4] is filed under the species Rattus norvegicus. The experiment in a line: The concentration yielding a half maximal decrease of the 5-HTP was determined in rat brain hemispheres. It is filed as functional. The method, boiled down:
as §1

The species named for assay [5] is Rattus norvegicus. Kind of assay: The concentration yielding a half maximal decrease of the DOPA was determined in rat brain striatum. The class given is functional. The method, boiled down: as §1
For assay [6], the species on record is Rattus norvegicus. Kind of assay: The concentration yielding a half maximal decrease of the 5-HTP was determined in rat limbic system. It is filed as functional. In a few lines: as §1
The species entered for assay [7] is Rattus norvegicus. Kind of assay: Log concentration to inhibit DOPA accumulation was determined in rat brain striatum. The class given is functional. In a few lines: as §1
The species named for assay [8] is Rattus norvegicus. Kind of assay: Log concentration to inhibit 5-HTP accumulation was determined in rat brain hemispheres. It is filed as functional. In a few lines:
as §1

The species entered for assay [9] is Rattus norvegicus. The experiment in a line: Log concentration to inhibit 5-HTP accumulation was determined in rat limbic system. The class given is functional. In a few lines: as §1
Assay [10] deals with Rattus norvegicus. The experiment in a line: The concentration yielding a half maximal decrease of the DOPA was determined in rat brain hemispheres; inactive at 12.5 umol/kg. It is filed as functional, organism-based. In a few lines: as §1
The species entered for assay [11] is Rattus norvegicus. Kind of assay: The concentration yielding a half maximal decrease of the DOPA was determined in rat limbic system. It is filed as functional.
The species named for assay [12] is Rattus norvegicus. Kind of assay: Log concentration to inhibit 5-HTP accumulation was determined in rat brain striatum. It is filed as functional. In a few lines:
as §1

Assay [13] concerns the target T1, 5-hydroxytryptamine receptor 1A (Rattus norvegicus, UniProt P19327).
T1 sequence (P19327 whole entry): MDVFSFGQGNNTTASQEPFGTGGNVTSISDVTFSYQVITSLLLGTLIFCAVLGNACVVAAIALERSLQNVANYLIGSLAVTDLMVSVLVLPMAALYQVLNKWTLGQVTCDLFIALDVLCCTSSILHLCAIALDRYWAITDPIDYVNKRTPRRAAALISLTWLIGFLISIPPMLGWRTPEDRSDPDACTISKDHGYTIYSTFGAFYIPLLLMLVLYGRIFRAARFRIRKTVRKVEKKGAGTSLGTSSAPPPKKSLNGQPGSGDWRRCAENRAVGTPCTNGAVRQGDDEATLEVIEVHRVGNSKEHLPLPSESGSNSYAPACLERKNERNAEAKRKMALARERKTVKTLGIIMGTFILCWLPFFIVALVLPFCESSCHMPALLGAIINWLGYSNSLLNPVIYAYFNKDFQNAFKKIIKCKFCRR
The experiment in a line: Displacement of the radioligand [3H]8-OH-DPAT from 5-hydroxytryptamine 1A receptor. The method, boiled down:
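Rat whole brain minus brain stem and cerebellum, washed membranes in 50 mM Tris pH 8.0 with 120 mM NaCl, 4 mM CaCl2, 4 mM MgCl2, 10 μM pargyline. Nonspecific with 10 μM 5-HT. IC50 by semilog linear regression, Ki via Cheng–Prusoff; 3–7 experiments, triplicates.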

For assay [14], the species on record is Rattus norvegicus. The experiment in a line: The concentration yielding a half maximal decrease of the 5-HTP was determined in rat brain hemispheres. It is filed as functional.
The species entered for assay [15] is Rattus norvegicus. Kind of assay: The concentration yielding a half maximal decrease of the DOPA was determined in rat brain striatum. The class given is functional.
For assay [16], the species on record is Rattus norvegicus. Kind of assay: The concentration yielding a half maximal decrease of the 5-HTP was determined in rat limbic system. The class given is functional.
Assay [17] is filed under the species Rattus norvegicus. Kind of assay: The concentration yielding a half maximal decrease of the DOPA was determined in rat limbic system. It is filed as functional.
Assay [18] is filed under the species Rattus norvegicus. The experiment in a line: The concentration yielding a half maximal decrease of the 5-HTP was determined in rat brain striatum. It is filed as functional.
In assay [19] the test system is Rattus norvegicus. Kind of assay: The concentration yielding a half maximal decrease of the DOPA was determined in rat brain hemispheres; Inactive at 50 umol/kg. The class given is functional, organism-based. In a few lines: as §1
The next assay concerns the target D(2) dopamine receptor (Rattus norvegicus, UniProt P61169). The experiment in a line: Displacement of the radioligand [3H]spiperone from D2 receptor. The method, boiled down: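 Rat striatal membranes in 50 mM potassium phosphate buffer, incubated with 0.5 nM [3H]spiperone (3 mg tissue) 10 min at 37 °C. Nonspecific binding defined with 10 μM 6,7-ADTN. IC50 converted to Ki by Cheng–Prusoff; 3–7 experiments, each concentration in triplicate.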

The subject of assay [20] is Rattus norvegicus. The experiment in a line: The concentration yielding a half maximal decrease of the 5-HTP was determined in rat brain striatum; inactive at 50 umol/kg. It is filed as functional, organism-based. The method, boiled down:
as §1

In assay [21] the test system is Rattus norvegicus. Kind of assay: The concentration yielding a half maximal decrease of the DOPA was determined in rat brain striatum; inactive at 50 umol/kg. The class given is functional, organism-based.
Assay [22] has as its system Rattus norvegicus. Kind of assay: The concentration yielding a half maximal decrease of the 5-HTP was determined in rat brain hemispheres; inactive at 50 umol/kg. It is filed as functional, organism-based. The method, boiled down: as §1
The subject of assay [23] is Rattus norvegicus. The experiment in a line: The concentration yielding a half maximal decrease of the DOPA was determined in rat brain hemispheres; inactive at 50 umol/kg. It is filed as functional, organism-based. The method, boiled down: as §1
For assay [24], the system named is Rattus norvegicus. The experiment in a line: The concentration yielding a half maximal decrease of the 5-HTP was determined in rat limbic system; inactive at 50 umol/kg. The class given is functional, organism-based. In a few lines:
as §1

In assay [25] the test system is Rattus norvegicus. Kind of assay: The concentration yielding a half maximal decrease of the DOPA was determined in rat limbic system; inactive at 50 umol/kg. The class given is functional, organism-based.
Assay [26] relates to Rattus norvegicus. The experiment in a line: The concentration yielding a half maximal decrease of the DOPA was determined in rat brain hemispheres; Inactive at 3.1 umol/kg. It is filed as functional, organism-based. The method, boiled down: as §1
The subject of assay [27] is Rattus norvegicus. Kind of assay: The concentration yielding a half maximal decrease of the DOPA was determined in rat brain striatum; Inactive at 3.1 umol/kg. It is filed as functional, organism-based.

Molecules are shown by their SMILES. The source made the active and inactive calls. The rule behind the calls is not given here.

D(2) dopamine receptor, sequence (P61169 whole entry): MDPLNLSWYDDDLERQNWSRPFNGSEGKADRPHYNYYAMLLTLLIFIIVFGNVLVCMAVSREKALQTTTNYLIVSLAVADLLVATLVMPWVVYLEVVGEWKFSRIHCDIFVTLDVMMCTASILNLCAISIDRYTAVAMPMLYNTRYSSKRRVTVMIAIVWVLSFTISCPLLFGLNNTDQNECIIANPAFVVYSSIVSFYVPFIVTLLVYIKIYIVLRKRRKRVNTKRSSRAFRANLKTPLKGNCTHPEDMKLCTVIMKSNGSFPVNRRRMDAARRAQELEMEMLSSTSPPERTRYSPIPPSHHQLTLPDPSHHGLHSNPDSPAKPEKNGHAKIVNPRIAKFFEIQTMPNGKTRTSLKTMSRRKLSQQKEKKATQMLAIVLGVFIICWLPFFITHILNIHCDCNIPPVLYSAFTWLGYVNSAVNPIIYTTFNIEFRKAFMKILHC

With `CCCN(CCC)C1CCc2ccc3[nH]ccc3c2C1` (stereo not drawn), the Activity in the assay on Rattus norvegicus [1] turned out to be 177 Counts 30min-1.

Compound `CCCN(CCC)[C@@H]1CCc2ccc3[nH]ccc3c2C1` had an Activity in the assay on Rattus norvegicus [1] of 82 Counts 30min-1.

For orientation: ED50 means the dose at which the effect has come halfway, by size or by number of responders. `CCCN(CCC)C1CCc2ccc3[nH]cc(C=O)c3c2C1` (stereo not drawn) displayed a Counts/30 min in the assay with Rattus norvegicus [2] of 231. Also, the pED50 in the assay filed under Rattus norvegicus [3] worked out at 6.52; in the assay filed under Rattus norvegicus [7] it was 5.48; in the assay filed under Rattus norvegicus [8], 6.88; in the assay listed under Rattus norvegicus [9], 6.95; in the assay listed under Rattus norvegicus [12], 7.18. Besides, the median effective dose (ED50) in the assay listed under Rattus norvegicus [4] came out at 0.13 µmol/kg; in the assay listed under Rattus norvegicus [5], 3.3 µmol/kg; in the assay filed under Rattus norvegicus [6], 0.11 µmol/kg; in the assay listed under Rattus norvegicus [11], 0.3 µmol/kg. In the assay on Rattus norvegicus [10], the ED50 entry was “inactive”.

One may read the Ki as the equilibrium dissociation constant of an inhibitor or competing ligand from its target. A low value points to tighter binding. For the compound `CCCN(CCC)[C@H]1CCc2ccc3[nH]cc(C#N)c3c2C1`, the pED50 in the assay filed under Rattus norvegicus [3] came out at 4.37; in the assay filed under Rattus norvegicus [7], 4.29; in the assay filed under Rattus norvegicus [8], 6.81; in the assay listed under Rattus norvegicus [9] it was 7.93; in the assay listed under Rattus norvegicus [12], 7.05. Moreover, in the assay with Rattus norvegicus [1], the Activity worked out at 300 Counts 30min-1. Moreover, the inhibition constant Ki is 2.9 nM in assay [13] and 8020 nM at D(2) dopamine receptor. In addition, the ED50 in the assay listed under Rattus norvegicus [14] worked out at 0.15 µmol/kg; in the assay listed under Rattus norvegicus [15], 52 µmol/kg; in the assay filed under Rattus norvegicus [16], 0.12 µmol/kg; in the assay listed under Rattus norvegicus [17], 42 µmol/kg; in the assay listed under Rattus norvegicus [18], 0.089 µmol/kg. Further, the ED50 entry in the assay with Rattus norvegicus [19] was “inactive”.

Consider `CCCN(CCC)[C@H]1CCc2ccc3[nH]ccc3c2C1`, for which the Activity in the assay on Rattus norvegicus [1] amounted to 29 Counts 30min-1.

For the compound `CCCN(CCC)C1CCc2ccc3c(CC(F)(F)F)c[nH]c3c2C1` (stereo not drawn), the ED50 result with Rattus norvegicus [20], in the assay with Rattus norvegicus [21], with Rattus norvegicus [22], in the assay with Rattus norvegicus [23], with Rattus norvegicus [24] and in the assay on Rattus norvegicus [25] was “inactive” each time. In the assay on Rattus norvegicus [1], this compound displayed an Activity of 74 Counts 30min-1. The compound further displayed a Ki at D(2) dopamine receptor of 2330 nM.

Regarding `CCCN(CCC)[C@@H]1CCc2ccc3[nH]cc(C#N)c3c2C1`, the pED50 in the assay filed under Rattus norvegicus [3] is reported as 5.78; in the assay filed under Rattus norvegicus [8], 6.85; in the assay filed under Rattus norvegicus [9], 7.03; in the assay listed under Rattus norvegicus [12], 7.44. The inhibition constant Ki stood at 2.7 nM in assay [13] and 419 nM at D(2) dopamine receptor. Further, the 50% effective dose (ED50) in the assay filed under Rattus norvegicus [14] came to 0.14 µmol/kg; in the assay filed under Rattus norvegicus [16] it was 0.092 µmol/kg; in the assay listed under Rattus norvegicus [17] it was 1.65 µmol/kg; in the assay listed under Rattus norvegicus [18], 0.036 µmol/kg. Besides, the ED50 result in the assay with Rattus norvegicus [26] and with Rattus norvegicus [27] was “inactive” each time.
